Measured values from ChEMBL document CHEMBL1121742, “Synthesis and antibacterial activity of some ester, amides, and hydrazides of 3-carboxyrifamycin S. Relationship between structure and activity of ansamycins” (1981).
Converted amounts (≈) assume the structure as drawn.

Key:
Salmonella paratyphi = experiment: Minimum inhibitory concentration of compound tested for antibacterial activity against Salmonella paratyphi BO 248 K(Sclavo); format: functional, Salmonella enterica subsp. enterica serovar Paratyphi A; conditions: Salmonella enterica
Escherichia coli [1] = experiment: Minimum inhibitory concentration of compound tested for antibacterial activity against Escherichia coli ML/35; format: functional
Method in brief: (§1)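 MIC by serial dilution in liquid medium in test tubes. Medium was brain-heart infusion and the inoculum was 10⁶ cells/mL. Tubes were incubated at 35 °C for 24 h. MIC was taken as the lowest antibiotic concentration preventing visible growth.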

Klebsiella pneumoniae [2] = experiment: Minimum inhibitory concentration of compound tested for antibacterial activity against Klebsiella pneumoniae ottaviani; format: functional; method in brief: as §1
Staphylococcus aureus = experiment: Minimum inhibitory concentration of compound tested for antibacterial activity against Staphylococcus aureus 209 P(FDA); format: functional; method in brief: as §1
Escherichia coli [3] = experiment: Minimum inhibitory concentration of compound tested for antibacterial activity against Escherichia coli ML/35; 25-50; format: functional; method in brief: as §1
Klebsiella pneumoniae [4] = experiment: Minimum inhibitory concentration of compound tested for antibacterial activity against Klebsiella pneumoniae ottaviani; 25-50; format: functional; method in brief: as §1

| SMILES | MIC (Salmonella paratyphi) | MIC (Escherichia coli [1]) | MIC (Klebsiella pneumoniae [2]) | MIC (Staphylococcus aureus) | MIC (Escherichia coli [3]) | MIC (Klebsiella pneumoniae [4]) |
| --- | --- | --- | --- | --- | --- | --- |
| COC1/C=C/OC2(C)Oc3c(C)c(O)c4c(c3C2=O)C(=O)C(C(=O)N(C)C)=C(NC(=O)/C(C)=C\C=C\C(C)C(O)C(C)C(O)C(C)C(OC(C)=O)C1C)C4=O (stereo unspecified) | > 50 µg/mL | > 50 µg/mL | > 50 µg/mL | 0.025 µg/mL (≈ 0.0326 µM) |  |  |
| COC1/C=C/OC2(C)Oc3c(C)c(O)c4c(c3C2=O)C(=O)C(C(=O)Nc2ccc(Br)cc2)=C(NC(=O)/C(C)=C\C=C\C(C)C(O)C(C)C(O)C(C)C(OC(C)=O)C1C)C4=O (stereo unspecified) | > 50 µg/mL | > 50 µg/mL | > 50 µg/mL | 0.1 µg/mL (≈ 0.112 µM) |  |  |
| COC1/C=C/OC2(C)Oc3c(C)c(O)c4c(c3C2=O)C(=O)C(C(=O)N(C)N2CCCCC2)=C(NC(=O)/C(C)=C\C=C\C(C)C(O)C(C)C(O)C(C)C(OC(C)=O)C1C)C4=O (stereo unspecified) | > 50 µg/mL | > 50 µg/mL | > 50 µg/mL | ~0.03 µg/mL (≈ 0.0359 µM) |  |  |
| COC1/C=C/OC2(C)Oc3c(C)c(O)c4c(c3C2=O)C(=O)C(C(=O)OCC(O)CO)=C(NC(=O)/C(C)=C\C=C\C(C)C(O)C(C)C(O)C(C)C(OC(C)=O)C1C)C4=O (stereo unspecified) | > 50 µg/mL | > 50 µg/mL | > 50 µg/mL | ~0.5 µg/mL (≈ 0.614 µM) |  |  |
| COC(=O)C1=C2NC(=O)/C(C)=C\C=C\C(C)C(O)C(C)C(O)C(C)C(OC(C)=O)C(C)C(OC)/C=C/OC3(C)Oc4c(C)c(O)c(c(c4C3=O)C1=O)C2=O (stereo unspecified) | ~50 µg/mL (≈ 66.3 µM) |  |  | 0.05 µg/mL (≈ 0.0663 µM) | 25 µg/mL (≈ 33.2 µM) | 25 µg/mL (≈ 33.2 µM) |
| COC1/C=C/OC2(C)Oc3c(C)c(O)c4c(c3C2=O)C(=O)C(C(=O)NN(C)C)=C(NC(=O)/C(C)=C\C=C\C(C)C(O)C(C)C(O)C(C)C(OC(C)=O)C1C)C4=O (stereo unspecified) | > 50 µg/mL | > 50 µg/mL | > 50 µg/mL | < 0.005 µg/mL |  |  |
| COC1/C=C/OC2(C)Oc3c(C)c(O)c4c(c3C2=O)C(=O)C(C(=O)N2CCN(C)CC2)=C(NC(=O)/C(C)=C\C=C\C(C)C(O)C(C)C(O)C(C)C(OC(C)=O)C1C)C4=O (stereo unspecified) | > 50 µg/mL | > 50 µg/mL | > 50 µg/mL | 0.1 µg/mL (≈ 0.122 µM) |  |  |
| CO[C@H]1/C=C/O[C@@]2(C)Oc3c(C)c(O)c4c(O)c(c(/C=N/N5CCN(C)CC5)c(O)c4c3C2=O)NC(=O)/C(C)=C\C=C\[C@H](C)[C@H](O)[C@@H](C)[C@@H](O)[C@@H](C)[C@H](OC(C)=O)[C@@H]1C [RIFAMPIN] | 12 µg/mL (≈ 14.6 µM) | 6 µg/mL (≈ 7.29 µM) | 25 µg/mL (≈ 30.4 µM) | ~0.025 µg/mL (≈ 0.0304 µM) |  |  |
| CO[C@H]1/C=C/O[C@@]2(C)Oc3c(C)c(O)c4c(O)c(cc(O)c4c3C2=O)NC(=O)/C(C)=C\C=C\[C@H](C)[C@H](O)[C@@H](C)[C@@H](O)[C@@H](C)[C@H](OC(C)=O)[C@@H]1C [RIFAMYCIN] | 100 µg/mL (≈ 143 µM) | 100 µg/mL (≈ 143 µM) | 100 µg/mL (≈ 143 µM) | < 0.005 µg/mL |  |  |
